Source: ChEMBL document CHEMBL1123889, “Improved synthesis and antitumor activity of 1-deazaadenosine” (J Med Chem, 1987)

How the values were obtained:
HeLa [1] = experiment: The compound was tested in vitro for antitumor activity(50% inhibition of tumor cell growth) against HeLa human cell lines after 144 hr; format: functional; details: read-out: ID50 (the source's name)
In short: (§1)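 5 × 10^5 exponentially growing cells exposed to varying drug concentrations for 144 h, then counted with a Coulter counter. ID50 is the drug concentration in culture medium giving 50% inhibition of cell growth versus untreated controls.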

P388 [2] = experiment: (§2) The compound was tested in vitro for antitumor activity(50% inhibition of tumor cell growth) against the P388 murine cell lines after 72 hours; format: functional; details: Mus musculus, P388, 72 h; read-out: ID50 (the source's name)
In short: (§3)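 Murine leukemia cells (P388, the doxorubicin-resistant subline P388/DX, or L1210) were grown as suspension cultures in 1640 medium with 10% fetal calf serum, 20 µM 2-mercaptoethanol, […] and antibiotics, at 37 °C in humidified 5% CO2. 5 × 10^5 exponentially growing cells were exposed to a range of drug concentrations for 72 h, then Coulter-counted. ID50 is the concentration giving 50% growth inhibition versus untreated controls.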

KB [3] = experiment: The compound was tested in vitro for antitumor activity(50% inhibition of tumor cell growth) against KB human cell lines after 72 hr; format: functional; details: read-out: ID50 (the source's name)
In short: (§4)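 5 × 10^5 exponentially growing human tumour cells were exposed to a range of drug concentrations for the stated time (72 or 144 h), then counted on a Coulter counter. ID50 is the concentration in the culture medium giving 50% inhibition of cell growth relative to untreated controls.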

L1210 [4] = experiment: (§5) The compound was tested in vitro for antitumor activity(50% inhibition of tumor cell growth) against the L1210 murine cell lines after 72 hours; format: functional; details: Mus musculus, L1210, 72 h; read-out: ID50 (the source's name); in short: as §3
Mus musculus [5] = species on record: Mus musculus; experiment: (§6) The compound was tested in vitro for antitumor activity(50% inhibition of tumor cell growth) against the P388/doxorubicin resistant murine cell lines after 72 hours; format: functional; details: P388, 72 h, read-out: ID50 (the source's name); in short: as §3
HeLa [6] = experiment: The compound was tested in vitro for antitumor activity(50% inhibition of tumor cell growth) against HeLa human cell lines after 72 hr; format: functional; details: read-out: ID50 (the source's name); in short: as §4
KB [7] = experiment: The compound was tested in vitro for antitumor activity(50% inhibition of tumor cell growth) against KB human cell lines after 144 hr; format: functional; details: read-out: ID50 (the source's name); in short: as §1
P388 [8] = experiment: as §2; format: functional; details: Mus musculus, P388, 72 h; read-out: ID50 (the source's name); remark: listed apart in the source
In short: (§7)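 Suspension cultures were grown in 1640 medium with 10% fetal calf serum, 20 µM 2-mercaptoethanol, […] and antibiotics at 37 °C in 5% CO2. 5×10^5 exponentially growing cells were exposed to varying drug concentrations for 72 h, then counted with a Coulter counter. ID50 is the concentration giving 50% growth inhibition versus untreated controls.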

L1210 [9] = experiment: as §5; format: functional; details: Mus musculus, L1210, 72 h; read-out: ID50 (the source's name); in short: as §7; remark: listed apart in the source
Mus musculus [10] = species on record: Mus musculus; experiment: as §6; format: functional; details: P388, 72 h, read-out: ID50 (the source's name); in short: as §7; remark: listed apart in the source
Mus musculus [11] = experiment: Antitumor activity against leukemia P388/DX cells at 150.0 mg/kg/day expressed as toxic deaths in mice was reported; 2/20 mice; details: in vivo
L1210 [12] = experiment: Antitumor activity against leukemia L1210 cells at 75.0 mg/kg/day expressed as mean survival of treated mice (T) compared to untreated (C) was reported; format: functional, Mus musculus
Mus musculus [13] = experiment: Antitumor activity against leukemia P388/DX cells at 100.0 mg/kg/day expressed as mean survival of treated mice (T) to untreated (C) was reported; format: functional
In short: (§8)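 BDF1 mice given 10^6 doxorubicin-resistant P388 cells ip. Compound was dissolved in distilled water just before use and given ip daily for 9 days from 24 h post-inoculation. %T/C = median survival of treated/control ×100, with 125 significant. Toxic deaths were judged by gross autopsy, mainly from reduced spleen and liver size.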

Mus musculus [14] = experiment: Antitumor activity against leukemia P388/DX cells at 300.0 mg/kg/day expressed as mean survival of treated mice (T) to untreated (C) was reported; format: functional; in short: as §8
L1210 [15] = experiment: Antitumor activity against leukemia L1210 cells at 150.0 mg/kg/day expressed as mean survival of treated mice (T) to untreated (C) was reported; format: functional, Mus musculus
Mus musculus [16] = experiment: Antitumor activity against leukemia P388/DX cells at 300.0 mg/kg/day expressed as toxic deaths in mice was reported; 8/20 mice; details: in vivo
Mus musculus [17] = experiment: Antitumor activity against leukemia P388/DX cells at 100.0 mg/kg/day expressed as toxic deaths in mice was reported; 0/10 mice; format: functional; in short: as §8
L1210 [18] = experiment: Antitumor activity against leukemia L1210 cells at 150.0 mg/kg/day expressed as Number of mice died for toxicity to number of treated mice; 0/10 mice; format: functional, Mus musculus
Mus musculus [19] = experiment: Antitumor activity against leukemia P388/DX cells at 150.0 mg/kg/day expressed as mean survival of treated mice (T) to untreated (C) was reported; format: functional; in short: as §8
L1210 [20] = experiment: Antitumor activity against leukemia L1210 cells at 75.0 mg/kg/day expressed as Number of mice died for toxicity to number of treated mice; 0/10 mice; format: functional, Mus musculus
Mus musculus [21] = experiment: Antitumor activity against leukemia P388/DX cells at 12.5 mg/kg/day expressed as mean survival of treated mice (T) to untreated (C) was reported; format: functional
In short: (§9)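 BDF1 mice given 10^6 doxorubicin-resistant P388 cells ip; the line was kept by weekly ip passage with doxorubicin. Compound was dissolved in distilled water just before use and given ip daily for 7 days from 24 h post-inoculation; 10 mice per dose. %T/C = median survival of treated/control ×100, with 125 significant. Toxicity was judged by autopsy (spleen and liver shrinkage).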

Mus musculus [22] = experiment: Antitumor activity against leukemia P388/DX cells at 6.3 mg/kg/day expressed as toxic deaths in mice was reported; 0/10 mice; format: functional; in short: as §9
Mus musculus [23] = experiment: Antitumor activity against leukemia P388/DX cells at 3.1 mg/kg/day expressed as mean survival of treated mice (T) to untreated (C) was reported; format: functional; in short: as §9
L1210 [24] = experiment: Antitumor activity against leukemia L1210 cells at 6.3 mg/kg/day expressed as mean survival of treated mice (T) to untreated (C) was reported; format: functional, Mus musculus
L1210 [25] = experiment: Antitumor activity against leukemia L1210 cells at 12.5 mg/kg/day expressed as mean survival of treated mice (T) to untreated (C) was reported; format: functional, Mus musculus
L1210 [26] = experiment: Antitumor activity against leukemia L1210 cells at 25.0 mg/kg/day expressed as Number of mice died for toxicity to number of treated mice; 6/10 mice; format: organism-based; details: mouse, in vivo
L1210 [27] = experiment: Antitumor activity against leukemia L1210 cells at 25.0 mg/kg/day expressed as mean survival of treated mice (T) to untreated (C) was reported; format: functional, Mus musculus
Mus musculus [28] = experiment: Antitumor activity against leukemia P388/DX cells at 6.3 mg/kg/day expressed as mean survival of treated mice (T) to untreated (C) was reported; format: functional; in short: as §9
L1210 [29] = experiment: Antitumor activity against leukemia L1210 cells at 6.3 mg/kg/day expressed as Number of mice died for toxicity to number of treated mice; 0/10 mice; format: functional, Mus musculus
Mus musculus [30] = experiment: Antitumor activity against leukemia P388/DX cells at 12.5 mg/kg/day expressed as toxic deaths in mice was reported; 0/10 mice; format: functional; in short: as §9
L1210 [31] = experiment: Antitumor activity against leukemia L1210 cells at 12.5 mg/kg/day expressed as Number of mice died for toxicity to number of treated mice; 0/10 mice; format: functional, Mus musculus
Mus musculus [32] = experiment: Antitumor activity against leukemia P388/DX cells at 3.1 mg/kg/day expressed as toxic deaths in mice was reported; 0/10 mice; format: functional; in short: as §9

SMILES	IC50 (HeLa [1]) [µM]	IC50 (P388 [2]) [µM]	IC50 (KB [3]) [µM]	IC50 (L1210 [4]) [µM]	IC50 (Mus musculus [5]) [µM]	IC50 (HeLa [6]) [µM]	IC50 (KB [7]) [µM]	also measured
Nc1ncnc2c1ncn2[C@@H]1O[C@H](CO)[C@@H](O)[C@H]1O [ADENOSINE]	27.7	12.7	89.8	23.6	10.8	46	25.4	
O=c1[nH]cc(F)c(=O)[nH]1 [FLUOROURACIL]	0.8		13.8			6.1	2	IC50 (P388 [8]): 0.3 µM; IC50 (L1210 [9]): 0.4 µM; IC50 (Mus musculus [10]): 0.1 µM
Nc1ccn([C@@H]2O[C@H](CO)[C@@H](O)[C@@H]2O)c(=O)n1 [CYTARABINE]	0.1	0.02	1	0.02	0.01	0.6	1.1	
O=[N+]([O-])c1ccnc2c1ncn2C1O[C@H](CO)[C@@H](O)[C@H]1O (some centres not stated)	27	12.5	33.8	11.8	8.1	64.1	13.1	Activity (Mus musculus [11]): 2; T/C (L1210 [12]): 106%; T/C (Mus musculus [13]): 95%; T/C (Mus musculus [14]): 22%; T/C (L1210 [15]): 106%; Activity (Mus musculus [16]): 8; Activity (Mus musculus [17]): 0; Activity (L1210 [18]): 0; T/C (Mus musculus [19]): 97%; Activity (L1210 [20]): 0
Nc1ccnc2c1ncn2[C@@H]1O[C@H](CO)[C@@H](O)[C@H]1O	1.2	1.1	0.3	1.8	0.4	1.2	0.6	T/C (Mus musculus [21]): 111%; Activity (Mus musculus [22]): 0; T/C (Mus musculus [23]): 106%; T/C (L1210 [24]): 100%; T/C (L1210 [25]): 113%; Activity (L1210 [26]): 6; T/C (L1210 [27]): 88%; T/C (Mus musculus [28]): 106%; Activity (L1210 [29]): 0; Activity (Mus musculus [30]): 0; Activity (L1210 [31]): 0; Activity (Mus musculus [32]): 0
